Laboratory results: ChEMBL document CHEMBL4152188, “Design, synthesis and biological evaluation of C(4) substituted monobactams as antibacterial agents against multidrug-resistant Gram-negative bacteria” (Eur J Med Chem, 2018)
In brackets after ≈: the same amount, converted by molar mass.

Key:
Format in all cases: functional
Pseudomonas aeruginosa [1] = experiment: Antibacterial activity against IMP-4 producing Pseudomonas aeruginosa isolate 212886 after 18 hrs by CLSI broth microdilution method; details: isolate 212886, 18 h
Pseudomonas aeruginosa [2] = experiment: Antibacterial activity against IMP-4 producing Pseudomonas aeruginosa isolate 209471 after 18 hrs by CLSI broth microdilution method; details: isolate 209471, 18 h
Escherichia coli [3] = experiment: Selectivity index, ratio of MIC for against extended-spectrum beta-lactamase producing Escherichia coli isolate 209285 to MIC for extended-spectrum beta-lactamase producing Escherichia coli isolate 209285 in presence of BPL
Pseudomonas aeruginosa [4] = experiment: Antibacterial activity against IMP-4 producing Pseudomonas aeruginosa isolate 208247 after 18 hrs in presence of BPL by CLSI broth microdilution method; details: isolate 208247, 18 h
Summary of the method: (§1)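 CLSI broth microdilution against clinical isolates (ESBL E. coli, KPC-2 MDR K. pneumoniae, IMP-4 MDR P. aeruginosa; five per species). Iron limitation: Mueller-Hinton broth supplemented with 16 mg/liter 2,2'-bipyridyl to complex iron and induce iron uptake systems. Read-out: MIC.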

Pseudomonas aeruginosa [5] = experiment: Antibacterial activity against IMP-4 producing Pseudomonas aeruginosa isolate 207272 after 18 hrs by CLSI broth microdilution method; details: isolate 207272, 18 h
Klebsiella pneumoniae [6] = experiment: Antibacterial activity against KPC-2 producing Klebsiella pneumoniae isolate 209632 after 18 hrs in presence of BPL by CLSI broth microdilution method; details: isolate 209632, 18 h; summary of the method: as §1
Pseudomonas aeruginosa [7] = experiment: Antibacterial activity against IMP-4 producing Pseudomonas aeruginosa isolate 207272 after 18 hrs in presence of BPL by CLSI broth microdilution method; details: isolate 207272, 18 h; summary of the method: as §1
Pseudomonas aeruginosa [8] = experiment: Selectivity index, ratio of MIC for against IMP-4 producing Pseudomonas aeruginosa isolate 208247 to MIC for against IMP-4 producing Pseudomonas aeruginosa isolate 208247 in presence of BPL
Klebsiella pneumoniae [9] = experiment: Antibacterial activity against KPC-2 producing Klebsiella pneumoniae isolate 212232 after 18 hrs in presence of BPL by CLSI broth microdilution method; details: isolate 212232, 18 h; summary of the method: as §1
Escherichia coli [10] = experiment: Antibacterial activity against extended-spectrum beta-lactamase producing Escherichia coli isolate 212648 after 18 hrs by CLSI broth microdilution method; details: isolate 212648, 18 h
Escherichia coli [11] = experiment: Antibacterial activity against extended-spectrum beta-lactamase producing Escherichia coli isolate 106342 after 18 hrs in presence of BPL by CLSI broth microdilution method; details: isolate 106342, 18 h; summary of the method: as §1
Pseudomonas aeruginosa [12] = experiment: Antibacterial activity against IMP-4 producing Pseudomonas aeruginosa isolate 209471 after 18 hrs in presence of BPL by CLSI broth microdilution method; details: isolate 209471, 18 h; summary of the method: as §1
Klebsiella pneumoniae [13] = experiment: Antibacterial activity against KPC-2 producing Klebsiella pneumoniae isolate 212229 after 18 hrs in presence of BPL by CLSI broth microdilution method; details: isolate 212229, 18 h; summary of the method: as §1
Escherichia coli [14] = experiment: Antibacterial activity against extended-spectrum beta-lactamase producing Escherichia coli isolate 212648 after 18 hrs in presence of BPL by CLSI broth microdilution method; details: isolate 212648, 18 h; summary of the method: as §1
Klebsiella pneumoniae [15] = experiment: Antibacterial activity against KPC-2 producing Klebsiella pneumoniae isolate 209632 after 18 hrs by CLSI broth microdilution method; details: isolate 209632, 18 h
Pseudomonas aeruginosa [16] = experiment: Antibacterial activity against IMP-4 producing Pseudomonas aeruginosa isolate 209321 after 18 hrs by CLSI broth microdilution method; details: isolate 209321, 18 h
Pseudomonas aeruginosa [17] = experiment: Antibacterial activity against IMP-4 producing Pseudomonas aeruginosa isolate 212886 after 18 hrs in presence of BPL by CLSI broth microdilution method; details: isolate 212886, 18 h; summary of the method: as §1
Escherichia coli [18] = experiment: Selectivity index, ratio of MIC for against extended-spectrum beta-lactamase producing Escherichia coli isolate 106342 to MIC for extended-spectrum beta-lactamase producing Escherichia coli isolate 106342 in presence of BPL
Pseudomonas aeruginosa [19] = experiment: Antibacterial activity against IMP-4 producing Pseudomonas aeruginosa isolate 209321 after 18 hrs in presence of BPL by CLSI broth microdilution method; details: isolate 209321, 18 h; summary of the method: as §1
Klebsiella pneumoniae [20] = experiment: Selectivity index, ratio of MIC for against KPC-2 producing Klebsiella pneumoniae isolate 212232 to MIC for against KPC-2 producing Klebsiella pneumoniae isolate 212232 in presence of BPL
Klebsiella pneumoniae [21] = experiment: Antibacterial activity against KPC-2 producing Klebsiella pneumoniae isolate 212229 after 18 hrs by CLSI broth microdilution method; details: isolate 212229, 18 h
Klebsiella pneumoniae [22] = experiment: Selectivity index, ratio of MIC for against KPC-2 producing Klebsiella pneumoniae isolate 212423 to MIC for against KPC-2 producing Klebsiella pneumoniae isolate 212423 in presence of BPL
Escherichia coli [23] = experiment: Selectivity index, ratio of MIC for against extended-spectrum beta-lactamase producing Escherichia coli isolate 212648 to MIC for extended-spectrum beta-lactamase producing Escherichia coli isolate 212648 in presence of BPL
Escherichia coli [24] = experiment: Antibacterial activity against extended-spectrum beta-lactamase producing Escherichia coli isolate 209285 after 18 hrs in presence of BPL by CLSI broth microdilution method; details: isolate 209285, 18 h; summary of the method: as §1
Klebsiella pneumoniae [25] = experiment: Antibacterial activity against KPC-2 producing Klebsiella pneumoniae isolate 209735 after 18 hrs by CLSI broth microdilution method; details: isolate 209735, 18 h
Escherichia coli [26] = experiment: Selectivity index, ratio of MIC for against Escherichia coli isolate 210737 to MIC for Escherichia coli isolate 210737 in presence of BPL
Pseudomonas aeruginosa [27] = experiment: Selectivity index, ratio of MIC for against IMP-4 producing Pseudomonas aeruginosa isolate 207272 to MIC for against IMP-4 producing Pseudomonas aeruginosa isolate 207272 in presence of BPL
Escherichia coli [28] = experiment: Antibacterial activity against extended-spectrum beta-lactamase producing Escherichia coli isolate 209285 after 18 hrs by CLSI broth microdilution method; details: isolate 209285, 18 h
Escherichia coli [29] = experiment: Antibacterial activity against extended-spectrum beta-lactamase producing Escherichia coli isolate 208687 after 18 hrs in presence of BPL by CLSI broth microdilution method; details: isolate 208687, 18 h; summary of the method: as §1
Klebsiella pneumoniae [30] = experiment: Selectivity index, ratio of MIC for against KPC-2 producing Klebsiella pneumoniae isolate 209632 to MIC for against KPC-2 producing Klebsiella pneumoniae isolate 209632 in presence of BPL
Klebsiella pneumoniae [31] = experiment: Selectivity index, ratio of MIC for against KPC-2 producing Klebsiella pneumoniae isolate 212229 to MIC for against KPC-2 producing Klebsiella pneumoniae isolate 212229 in presence of BPL
Klebsiella pneumoniae [32] = experiment: Antibacterial activity against KPC-2 producing Klebsiella pneumoniae isolate 209735 after 18 hrs in presence of BPL by CLSI broth microdilution method; details: isolate 209735, 18 h; summary of the method: as §1
Klebsiella pneumoniae [33] = experiment: Antibacterial activity against KPC-2 producing Klebsiella pneumoniae isolate 212423 after 18 hrs in presence of BPL by CLSI broth microdilution method; details: isolate 212423, 18 h; summary of the method: as §1
Klebsiella pneumoniae [34] = experiment: Selectivity index, ratio of MIC for against KPC-2 producing Klebsiella pneumoniae isolate 209735 to MIC for against KPC-2 producing Klebsiella pneumoniae isolate 209735 in presence of BPL
Escherichia coli [35] = experiment: Antibacterial activity against extended-spectrum beta-lactamase producing Escherichia coli isolate 106342 after 18 hrs by CLSI broth microdilution method; details: isolate 106342, 18 h
Pseudomonas aeruginosa [36] = experiment: Selectivity index, ratio of MIC for against IMP-4 producing Pseudomonas aeruginosa isolate 209321 to MIC for against IMP-4 producing Pseudomonas aeruginosa isolate 209321 in presence of BPL
Klebsiella pneumoniae [37] = experiment: Antibacterial activity against KPC-2 producing Klebsiella pneumoniae isolate 212232 after 18 hrs by CLSI broth microdilution method; details: isolate 212232, 18 h
Pseudomonas aeruginosa [38] = experiment: Selectivity index, ratio of MIC for against IMP-4 producing Pseudomonas aeruginosa isolate 209471 to MIC for against IMP-4 producing Pseudomonas aeruginosa isolate 209471 in presence of BPL
Escherichia coli [39] = experiment: Antibacterial activity against Escherichia coli isolate 210737 after 18 hrs in presence of BPL by CLSI broth microdilution method; details: isolate 210737, 18 h; summary of the method: as §1
Escherichia coli [40] = experiment: Selectivity index, ratio of MIC for against extended-spectrum beta-lactamase producing Escherichia coli isolate 208687 to MIC for extended-spectrum beta-lactamase producing Escherichia coli isolate 208687 in presence of BPL
Escherichia coli [41] = experiment: Antibacterial activity against extended-spectrum beta-lactamase producing Escherichia coli isolate 208687 after 18 hrs by CLSI broth microdilution method; details: isolate 208687, 18 h
Escherichia coli [42] = experiment: Antibacterial activity against Escherichia coli isolate 210737 after 18 hrs by CLSI broth microdilution method; details: isolate 210737, 18 h
Pseudomonas aeruginosa [43] = experiment: Antibacterial activity against IMP-4 producing Pseudomonas aeruginosa isolate 208247 after 18 hrs by CLSI broth microdilution method; details: isolate 208247, 18 h
Pseudomonas aeruginosa [44] = experiment: Selectivity index, ratio of MIC for against IMP-4 producing Pseudomonas aeruginosa isolate 212886 to MIC for against IMP-4 producing Pseudomonas aeruginosa isolate 212886 in presence of BPL
Klebsiella pneumoniae [45] = experiment: Antibacterial activity against KPC-2 producing Klebsiella pneumoniae isolate 212423 after 18 hrs by CLSI broth microdilution method; details: isolate 212423, 18 h

Structure (SMILES): CC(C)C(O/N=C(\C(=O)N[C@@H]1C(=O)N(S(=O)(=O)O)[C@@H]1COC(=O)C1CN(C(=O)c2ccc(O)c(O)c2Cl)C1)c1csc(N)n1)c1cc(=O)c(O)cn1O (stereo not given in full)
- MIC (Pseudomonas aeruginosa [1]): > 64 µg/mL
- MIC (Pseudomonas aeruginosa [2]): 64 µg/mL (≈ 80 µM)
- Selectivity Index (Escherichia coli [3]): 2
- MIC (Pseudomonas aeruginosa [4]): 32 µg/mL
- MIC (Pseudomonas aeruginosa [5]): 32 µg/mL (≈ 40 µM)
- MIC (Klebsiella pneumoniae [6]): 8 µg/mL
- MIC (Pseudomonas aeruginosa [7]): 16 µg/mL
- Selectivity Index (Pseudomonas aeruginosa [8]): 1
- MIC (Klebsiella pneumoniae [9]): 4 µg/mL
- MIC (Escherichia coli [10]): 16 µg/mL (≈ 20 µM)
- MIC (Escherichia coli [11]): 4 µg/mL
- MIC (Pseudomonas aeruginosa [12]): 32 µg/mL
- MIC (Klebsiella pneumoniae [13]): 8 µg/mL
- MIC (Escherichia coli [14]): 16 µg/mL
- MIC (Klebsiella pneumoniae [15]): > 64 µg/mL
- MIC (Pseudomonas aeruginosa [16]): 64 µg/mL (≈ 80 µM)
- MIC (Pseudomonas aeruginosa [17]): > 64 µg/mL
- Selectivity Index (Escherichia coli [18]): 2
- MIC (Pseudomonas aeruginosa [19]): 32 µg/mL
- Selectivity Index (Klebsiella pneumoniae [20]): >16
- MIC (Klebsiella pneumoniae [21]): > 64 µg/mL
- Selectivity Index (Klebsiella pneumoniae [22]): >8
- Selectivity Index (Escherichia coli [23]): 1
- MIC (Escherichia coli [24]): 8 µg/mL
- MIC (Klebsiella pneumoniae [25]): > 64 µg/mL
- Selectivity Index (Escherichia coli [26]): 1 - 8
- Selectivity Index (Pseudomonas aeruginosa [27]): 2
- MIC (Escherichia coli [28]): 16 µg/mL (≈ 20 µM)
- MIC (Escherichia coli [29]): 2 µg/mL
- Selectivity Index (Klebsiella pneumoniae [30]): >8
- Selectivity Index (Klebsiella pneumoniae [31]): >8
- MIC (Klebsiella pneumoniae [32]): 8 µg/mL
- MIC (Klebsiella pneumoniae [33]): 8 µg/mL
- Selectivity Index (Klebsiella pneumoniae [34]): >8
- MIC (Escherichia coli [35]): 8 µg/mL (≈ 10 µM)
- Selectivity Index (Pseudomonas aeruginosa [36]): 2
- MIC (Klebsiella pneumoniae [37]): > 64 µg/mL
- Selectivity Index (Pseudomonas aeruginosa [38]): 2
- MIC (Escherichia coli [39]): 64 µg/mL
- Selectivity Index (Escherichia coli [40]): 8
- MIC (Escherichia coli [41]): 16 µg/mL (≈ 20 µM)
- MIC (Escherichia coli [42]): > 64 µg/mL
- MIC (Pseudomonas aeruginosa [43]): 32 µg/mL (≈ 40 µM)
- Selectivity Index (Pseudomonas aeruginosa [44]): 1 - 2
- MIC (Klebsiella pneumoniae [45]): > 64 µg/mL
